Calls of active or inactive are those of the source. The rule behind the calls is not given here.
Key:
[1] = system: HT-29; assay: Induction of apoptosis in human HT-29 cells assessed as DNA fragmentation by measuring cytoplasmic BrdU-labeled DNA at 30 uM by ELISA; type: functional, cell-based
Procedure, shortened: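 Cytosolic DNA by ELISA after 4 h treatment. BrdU method: cells (13 000/well) prelabelled with 10 μM BrdU for 2 days at 37 °C, unincorporated BrdU removed before treatment. Oligonucleosome method: 20 000 cells/well, 1 day at 37 °C. Cell-free background subtracted, normalized to vehicle; means ± SEM, n = 4.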

[2] = biological target: T1, Peroxisome proliferator-activated receptor gamma (Homo sapiens, UniProt P37231); assay: Competitive binding affinity to PPARgamma (unknown origin) by TR-FRET assay
T1 sequence (P37231 whole entry): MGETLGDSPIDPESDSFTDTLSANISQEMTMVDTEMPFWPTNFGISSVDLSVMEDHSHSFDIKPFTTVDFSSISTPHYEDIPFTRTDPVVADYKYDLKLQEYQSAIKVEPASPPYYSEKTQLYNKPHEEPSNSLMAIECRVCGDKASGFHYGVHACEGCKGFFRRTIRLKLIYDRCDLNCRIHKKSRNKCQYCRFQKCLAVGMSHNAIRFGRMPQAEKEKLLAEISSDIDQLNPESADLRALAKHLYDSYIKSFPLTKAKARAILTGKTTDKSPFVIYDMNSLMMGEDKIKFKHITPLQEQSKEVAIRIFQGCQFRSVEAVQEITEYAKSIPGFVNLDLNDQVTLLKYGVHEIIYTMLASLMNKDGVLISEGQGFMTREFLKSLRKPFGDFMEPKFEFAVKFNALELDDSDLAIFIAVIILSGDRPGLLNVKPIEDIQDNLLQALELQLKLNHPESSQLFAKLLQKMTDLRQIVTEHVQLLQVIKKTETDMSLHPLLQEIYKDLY

[3] = system: HT-29; assay: Induction of apoptosis in human HT-29 cells at 30 uM after 24 hrs by annexin V-FLUOS/propidium iodide staining-based flow cytometry in presence of ascorbic acid; type: functional, cell-based
Procedure, shortened: (§1)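 HT-29 cells co-incubated 24 h with 30 μM compound and antioxidant: glutathione 2.5 mM, α-tocopherol 50 μM, or ascorbic acid 500 μM. Phosphatidylserine externalization measured by annexin V-FLUOS/propidium iodide staining and flow cytometry. Means ± SEM, n = 3.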

[4] = system: HT-29; assay: Induction of apoptosis in human HT-29 cells assessed as increase in caspase 8 activity at 30 uM after 2 hrs by luminescent assay relative to control; type: functional
Procedure, shortened: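 HT-29 cells exposed to compound 2 h; effector/initiator caspase enzymatic activity measured by luminescent assays, normalized to control treatment; means ± SEM, n = 4.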

[5] = system: HT-29; assay: Antiproliferative activity against human HT-29 cells assessed as cellular DNA content at 20 uM after 48 hrs by CyQUANT NF fluorescence assay in presence of N-acetylcysteine; type: functional, cell-based
Procedure, shortened: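 HT-29 given concentration series of test compound with or without antioxidant (NAC 1 mM, GSH 2.5 mM, D3T 25 μM, α-tocopherol 50 μM, ascorbic acid 500 μM) for 48 h. Relative cell number from DNA-binding fluorescent dye; means ± SD, n = 4.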

[6] = system: HT-29; assay: Induction of apoptosis in human HT-29 cells assessed as phosphatidylserine externalization at 20 uM after 48 hrs by annexin V-FLUOS/propidium iodide staining-based flow cytometry (reference value: 8%); type: functional
[7] = system: HT-29; assay: Downregulation of cyclin D3 expression in human HT-29 cells at 10 uM after 48 hrs by immunoblotting method; type: functional, cell-based
Procedure, shortened: (§2)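 HT-29 exposed to 10 μM for 48 h; whole-cell lysates immunoblotted for the indicated proteins (total and cleaved PARP for the apoptosis line).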

[8] = system: HT-29; assay: Antiproliferative activity against human HT-29 cells assessed as cellular DNA content after 72 hrs by CyQUANT NF fluorescence assay; type: functional, cell-based; conditions: HT-29, 72 h
Procedure, shortened: (§3)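 Cells seeded at 750 (HT-29), 250 (PC-3) or 900 (T84, MCF7) cells/well, treated next day with concentration series for 72 h (HT-29, PC-3) or 96 h (T84, MCF7). Relative cell number from cellular DNA content by fluorescent DNA-binding dye. Variable-slope fit; efficiency = maximal inhibition (100% − Bottom) vs untreated; IC50 relative to the compound's own maximal efficiency.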

[9] = system: HT-29; assay: Induction of apoptosis in human HT-29 cells at 30 uM after 24 hrs by annexin V-FLUOS/propidium iodide staining-based flow cytometry in presence of alpha-tocopherol; type: functional, cell-based; procedure, shortened: as §1
[10] = system: HT-29; assay: Downregulation of cyclin E2 expression in human HT-29 cells at 10 uM after 48 hrs by immunoblotting method; type: functional, cell-based; procedure, shortened: as §2
[11] = system: HT-29; assay: Antiproliferative activity against human HT-29 cells assessed as cellular DNA content after 72 hrs by CyQUANT NF fluorescence assay relative to control; type: functional; procedure, shortened: as §3
[12] = system: HT-29; assay: Induction of apoptosis in human HT-29 cells at 30 uM after 24 hrs by annexin V-FLUOS/propidium iodide staining-based flow cytometry in presence of N-acetylcysteine; type: functional, cell-based
Procedure, shortened: (§4)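 HT-29 treated 24 h with 30 μM with or without antioxidant (NAC 1 mM, D3T 25 μM). Apoptosis by annexin V/propidium iodide flow cytometry; means ± SEM, n = 3.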

[13] = biological target: T2, Peroxisome proliferator-activated receptor alpha (Homo sapiens, UniProt Q07869); assay: Competitive binding affinity to PPARalpha (unknown origin) by TR-FRET assay
T2 sequence (Q07869 whole entry): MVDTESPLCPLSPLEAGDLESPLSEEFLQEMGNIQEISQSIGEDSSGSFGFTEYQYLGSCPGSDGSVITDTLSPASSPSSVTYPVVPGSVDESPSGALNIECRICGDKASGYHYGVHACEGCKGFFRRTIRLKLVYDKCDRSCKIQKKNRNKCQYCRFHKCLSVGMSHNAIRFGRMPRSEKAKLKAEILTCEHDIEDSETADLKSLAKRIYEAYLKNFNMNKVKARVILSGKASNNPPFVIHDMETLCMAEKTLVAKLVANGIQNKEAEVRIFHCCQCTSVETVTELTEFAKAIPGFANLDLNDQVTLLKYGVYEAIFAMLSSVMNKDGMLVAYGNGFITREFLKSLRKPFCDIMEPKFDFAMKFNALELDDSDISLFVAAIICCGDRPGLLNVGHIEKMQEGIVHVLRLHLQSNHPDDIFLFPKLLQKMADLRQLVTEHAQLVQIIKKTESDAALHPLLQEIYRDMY

[14] = system: HT-29; assay: Induction of apoptosis in human HT-29 cells at 30 uM after 24 hrs by annexin V-FLUOS/propidium iodide staining-based flow cytometry in presence of 3H-1,2-dithiole-3-thione; type: functional, cell-based; procedure, shortened: as §4
[15] = system: HT-29; assay: Increase in extracellular acidification rate in human HT-29 cells at 10 uM measured for 20 to 150 mins by time-resolved fluorescence assay; type: functional
Procedure, shortened: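 HT-29 seeded 80 000 cells/well, held overnight at 37 °C without CO2. Low-buffering medium (1 mM PBS pH 7.4, 20 mM glucose, salts) with pH-sensitive lifetime probe, unsealed wells. Time-resolved fluorescence at 37 °C for 200 min, lifetime converted to pH. Acidification rate (H+ change/min) taken over 20–150 min; means ± SEM, n = 8.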

[16] = Antiproliferative activity against human PC3 cells assessed as cellular DNA content after 72 hrs by CyQUANT NF fluorescence assay relative to control; type: functional, PC-3; procedure, shortened: as §3

COc1c(CC=C(C)C)c(O)c(C(=O)O)c(CCc2ccccc2)c1CC=C(C)C
Activity [1]: Active
Ki [2]: 0.7 µM
Activity [3]: Active
fold change (FC) [4]: 3
Activity [5]: Active
Activity [6]: 44%
Activity [7]: Active
IC50 [8]: 8.1 µM
Activity [9]: Active
Activity [10]: Active
Efficacy [11]: 95%
Activity [12]: Active
Ki [13]: 9.1 µM
Activity [14]: Active
Activity [15]: 2.9 ×10⁻⁹ /min
Efficacy [16]: 95%

Reference: ChEMBL document CHEMBL3779787, “Amorfrutin C Induces Apoptosis and Inhibits Proliferation in Colon Cancer Cells through Targeting Mitochondria” (J Nat Prod, 2016)
